How the values were obtained:
P2Y purinoceptor 2 = P2Y purinoceptor 2 (Homo sapiens, UniProt P41231); assay: Inhibitory concentration against P2Y2 receptor expressed in 1321N1 astrocytoma Cells; (n=3)
P2X purinoceptor 3 = biological target: T1, P2X purinoceptor 3 (Rattus norvegicus, UniProt P49654); assay: Inhibitory concentration against rat P2X purinoceptor 3 expressed in Xenopus laevis oocytes; assay type: functional, cell-based, Oocyte
T1 sequence (P49654 whole entry): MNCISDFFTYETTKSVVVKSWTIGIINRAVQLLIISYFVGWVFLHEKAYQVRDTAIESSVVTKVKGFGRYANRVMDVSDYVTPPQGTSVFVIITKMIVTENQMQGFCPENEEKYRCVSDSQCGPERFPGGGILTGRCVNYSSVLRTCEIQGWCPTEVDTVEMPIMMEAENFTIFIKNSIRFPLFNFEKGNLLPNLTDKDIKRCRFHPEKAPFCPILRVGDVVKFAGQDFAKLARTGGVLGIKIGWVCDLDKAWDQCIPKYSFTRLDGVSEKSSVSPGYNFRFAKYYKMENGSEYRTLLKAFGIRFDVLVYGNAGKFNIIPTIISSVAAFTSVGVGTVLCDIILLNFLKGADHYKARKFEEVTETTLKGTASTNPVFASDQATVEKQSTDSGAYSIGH
Method in brief: (§1)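 Two-electrode voltage clamp on Xenopus laevis oocytes expressing recombinant rat or human P2X subtypes, recording receptor-mediated currents. IC50 values came from nonlinear least-squares Hill fits to pooled concentration-inhibition data; mean ± SEM from at least three experiments.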

P2X purinoceptor 2 = biological target: T2, P2X purinoceptor 2 (Rattus norvegicus, UniProt P49653); assay: Inhibitory concentration against rat P2X purinoceptor 2 expressed in Xenopus laevis oocytes; assay type: functional, cell-based, Oocyte; method in brief: as §1
T2 sequence (P49653 whole entry): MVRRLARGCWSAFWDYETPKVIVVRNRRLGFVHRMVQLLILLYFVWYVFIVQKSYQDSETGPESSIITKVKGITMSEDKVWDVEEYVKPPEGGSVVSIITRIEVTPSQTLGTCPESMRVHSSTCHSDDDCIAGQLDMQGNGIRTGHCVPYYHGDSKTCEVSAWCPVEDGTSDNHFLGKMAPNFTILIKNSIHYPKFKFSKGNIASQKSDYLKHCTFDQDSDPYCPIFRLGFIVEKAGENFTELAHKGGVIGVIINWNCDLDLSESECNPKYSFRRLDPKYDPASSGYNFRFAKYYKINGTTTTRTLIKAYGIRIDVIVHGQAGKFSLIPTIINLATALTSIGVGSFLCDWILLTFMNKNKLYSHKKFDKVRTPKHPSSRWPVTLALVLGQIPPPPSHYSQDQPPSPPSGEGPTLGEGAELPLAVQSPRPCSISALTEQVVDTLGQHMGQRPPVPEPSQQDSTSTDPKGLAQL

[1] = biological target: T3, P2Y purinoceptor 11 (Homo sapiens) (UniProt Q96G91); assay: Relative potency was measured against P2Y purinoceptor 11; assay type: functional
T3 sequence (whole entry): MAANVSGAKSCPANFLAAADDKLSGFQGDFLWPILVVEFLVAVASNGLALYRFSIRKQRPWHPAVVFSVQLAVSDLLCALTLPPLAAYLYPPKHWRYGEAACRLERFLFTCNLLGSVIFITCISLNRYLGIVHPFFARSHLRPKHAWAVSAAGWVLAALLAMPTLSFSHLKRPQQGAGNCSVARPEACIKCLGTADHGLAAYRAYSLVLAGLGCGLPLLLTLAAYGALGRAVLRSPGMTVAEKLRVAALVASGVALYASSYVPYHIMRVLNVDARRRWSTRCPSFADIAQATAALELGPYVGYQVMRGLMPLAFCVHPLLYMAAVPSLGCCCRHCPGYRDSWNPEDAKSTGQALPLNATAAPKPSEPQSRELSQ

P2X purinoceptor 7 = biological target: T4, P2X purinoceptor 7 (Rattus norvegicus, UniProt Q64663); assay: Inhibitory concentration against rat P2X purinoceptor 7 expressed in Xenopus laevis oocytes; assay type: functional, cell-based, Oocyte; method in brief: as §1
T4 sequence (Q64663 whole entry): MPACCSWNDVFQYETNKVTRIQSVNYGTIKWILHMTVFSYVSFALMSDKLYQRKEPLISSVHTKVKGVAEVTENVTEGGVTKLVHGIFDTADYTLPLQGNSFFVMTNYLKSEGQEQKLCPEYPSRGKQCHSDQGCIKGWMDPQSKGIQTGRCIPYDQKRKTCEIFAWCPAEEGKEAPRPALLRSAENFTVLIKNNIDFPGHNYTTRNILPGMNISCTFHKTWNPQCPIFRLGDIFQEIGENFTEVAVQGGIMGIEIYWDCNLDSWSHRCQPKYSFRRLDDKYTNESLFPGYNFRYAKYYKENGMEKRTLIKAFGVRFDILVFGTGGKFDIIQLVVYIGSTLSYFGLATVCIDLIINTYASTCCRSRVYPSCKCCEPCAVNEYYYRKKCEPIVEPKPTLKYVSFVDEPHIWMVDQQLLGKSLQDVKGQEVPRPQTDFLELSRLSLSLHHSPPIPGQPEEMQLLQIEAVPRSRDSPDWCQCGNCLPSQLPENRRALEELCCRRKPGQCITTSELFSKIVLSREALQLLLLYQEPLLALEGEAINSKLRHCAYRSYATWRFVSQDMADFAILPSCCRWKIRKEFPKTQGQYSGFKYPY

Chain of P2Y purinoceptor 2 (P41231 whole entry): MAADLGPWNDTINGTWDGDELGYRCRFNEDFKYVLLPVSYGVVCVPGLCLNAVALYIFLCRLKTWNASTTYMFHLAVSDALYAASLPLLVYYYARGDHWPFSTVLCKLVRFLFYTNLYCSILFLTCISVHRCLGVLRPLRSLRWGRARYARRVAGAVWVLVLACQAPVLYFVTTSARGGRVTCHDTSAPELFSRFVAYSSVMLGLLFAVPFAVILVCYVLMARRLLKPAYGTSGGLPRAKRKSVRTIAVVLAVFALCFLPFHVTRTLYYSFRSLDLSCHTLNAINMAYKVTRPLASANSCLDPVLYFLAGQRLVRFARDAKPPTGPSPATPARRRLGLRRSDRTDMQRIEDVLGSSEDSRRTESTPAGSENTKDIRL

IC50 (P2Y purinoceptor 2): 170000 nM
IC50 (P2X purinoceptor 3): 776 nM
IC50 (P2X purinoceptor 2): 138 nM
Rel potency [1]: 100
IC50 (P2X purinoceptor 7): > 3160 nM
Compound: O=C(Nc1cccc(C(=O)Nc2cc(C(=O)Nc3ccc(S(=O)(=O)O)c4cc(S(=O)(=O)O)cc(S(=O)(=O)O)c34)ccc2F)c1)Nc1cccc(C(=O)Nc2cc(C(=O)Nc3ccc(S(=O)(=O)O)c4cc(S(=O)(=O)O)cc(S(=O)(=O)O)c34)ccc2F)c1
